Tests used:
Canis familiaris [1] = assay: Inhibition of plasma total cholesterol in the normolipidemic dogs after day 4 of oral administration of 1 mg/kg/ day; format: functional, Canis lupus familiaris
Outline: (§1)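 Normolipidemic dogs dosed once daily for 4 days by oral gavage, compound suspended in cornstarch vehicle. Plasma sampled 24 h after dosing on days 0, 2, 3 and 4, assayed for triglycerides and total cholesterol (mg/dL). Mean percent inhibition versus day-0 level is given for treated dogs; n = 6 per group; significance by one-way ANOVA, p < 0.05.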

Rattus norvegicus [2] = assay: Inhibition of plasma triglycerides in normolipidemic rats after 2 hr of 50 mg/kg oral dosing; format: functional
Outline: (§2)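 Overnight-fasted normolipidemic rats received a single oral dose in cornstarch vehicle. Blood was drawn at 2, 6 and 24 h post-dose and assayed for triglycerides and total cholesterol, with free access to food after the 6 h sample. Value is mean percent inhibition versus a separate vehicle-treated group, unpaired t test p < 0.05, NS = no significant change, N = 6.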

Canis familiaris [3] = assay: Inhibition of plasma total cholesterol in the normolipidemic dogs after day 0 of oral administration of 2.5 mg/kg/ day.; format: functional, Canis lupus familiaris; outline: as §1
Canis familiaris [4] = assay: Inhibition of plasma total triglycerides in the normolipidemic dogs after day 2 of oral administration of 2.5 mg/kg/ day.; format: functional, Canis lupus familiaris; outline: as §1
Canis familiaris [5] = assay: Inhibition of plasma total triglycerides in the normolipidemic dogs after day 0 of oral administration of 5 mg/kg/ day.; format: functional, Canis lupus familiaris; outline: as §1
Canis familiaris [6] = assay: Inhibition of plasma total cholesterol in the normolipidemic dogs after day 3 of oral administration of 2.5 mg/kg/ day.; format: functional, Canis lupus familiaris; outline: as §1
Canis familiaris [7] = assay: Inhibition of plasma total cholesterol in the normolipidemic dogs after day 2 of oral administration of 1 mg/kg/ day.; format: functional, Canis lupus familiaris; outline: as §1
Rattus norvegicus [8] = assay: Inhibition of plasma triglycerides in normolipidemic rats after 24 h of 10 mg/kg oral dosing; format: functional; outline: as §2
Canis familiaris [9] = assay: Inhibition of plasma total cholesterol in the normolipidemic dogs after day 2 of oral administration of 2.5 mg/kg/ day.; format: functional, Canis lupus familiaris; outline: as §1
[10] = target: T1, Microsomal triglyceride transfer protein large subunit (Homo sapiens, UniProt P55157); assay: In vitro inhibitory activity against MTP using MTP transfer assay
T1 sequence (P55157 whole entry): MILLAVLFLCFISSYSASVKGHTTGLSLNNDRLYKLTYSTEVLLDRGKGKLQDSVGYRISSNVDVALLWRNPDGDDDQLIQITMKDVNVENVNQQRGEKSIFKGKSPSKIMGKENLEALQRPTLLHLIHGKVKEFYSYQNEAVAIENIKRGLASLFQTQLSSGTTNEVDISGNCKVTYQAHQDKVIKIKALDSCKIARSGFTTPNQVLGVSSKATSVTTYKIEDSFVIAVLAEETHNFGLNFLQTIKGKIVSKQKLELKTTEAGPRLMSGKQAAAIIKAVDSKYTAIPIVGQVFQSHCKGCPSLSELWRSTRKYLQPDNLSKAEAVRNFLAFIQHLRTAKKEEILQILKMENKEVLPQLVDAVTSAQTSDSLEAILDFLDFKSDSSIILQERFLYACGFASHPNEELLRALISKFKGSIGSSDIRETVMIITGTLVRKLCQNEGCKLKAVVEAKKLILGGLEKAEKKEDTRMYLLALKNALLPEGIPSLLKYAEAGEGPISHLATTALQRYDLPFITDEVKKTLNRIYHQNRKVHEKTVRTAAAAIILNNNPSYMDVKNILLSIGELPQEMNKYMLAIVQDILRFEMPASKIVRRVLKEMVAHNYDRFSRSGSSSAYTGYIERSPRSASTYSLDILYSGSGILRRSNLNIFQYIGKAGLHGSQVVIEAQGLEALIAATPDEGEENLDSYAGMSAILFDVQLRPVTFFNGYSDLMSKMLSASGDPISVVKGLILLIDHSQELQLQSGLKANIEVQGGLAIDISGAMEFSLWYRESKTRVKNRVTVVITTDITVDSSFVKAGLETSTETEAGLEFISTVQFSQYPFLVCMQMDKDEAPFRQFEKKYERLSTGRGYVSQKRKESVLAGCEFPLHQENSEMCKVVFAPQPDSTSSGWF

Canis familiaris [11] = assay: Inhibition of plasma total triglycerides in the normolipidemic dogs after day 4 of oral administration of 10 mg/kg/ day; format: functional, Canis lupus familiaris
Rattus norvegicus [12] = assay: Inhibition of total cholesterol in normolipidemic rats after 6 hr of 50 mg/kg oral dosing; format: functional; outline: as §2
Canis familiaris [13] = assay: Inhibition of plasma total cholesterol in the normolipidemic dogs after day 4 of oral administration of 5 mg/kg/ day; format: functional, Canis lupus familiaris; outline: as §1
Canis familiaris [14] = assay: Inhibition of plasma total triglycerides in the normolipidemic dogs after day 2 of oral administration of 5 mg/kg/ day.; format: functional, Canis lupus familiaris; outline: as §1
Canis familiaris [15] = assay: Inhibition of plasma total cholesterol in the normolipidemic dogs after day 0 of oral administration of 5 mg/kg/ day.; format: functional, Canis lupus familiaris; outline: as §1
Canis familiaris [16] = assay: Inhibition of plasma total triglycerides in the normolipidemic dogs after day 3 of oral administration of 1 mg/kg/ day.; format: functional, Canis lupus familiaris; outline: as §1
Canis familiaris [17] = assay: Inhibition of plasma total triglycerides in the normolipidemic dogs after day 4 of oral administration of 1 mg/kg/ day; format: functional, Canis lupus familiaris
Rattus norvegicus [18] = assay: Inhibition of total cholesterol in normolipidemic rats after 2 hr of 50 mg/kg oral dosing; format: functional; outline: as §2
Canis familiaris [19] = assay: Inhibition of plasma total cholesterol in the normolipidemic dogs after day 0 of oral administration of 10 mg/kg/ day.; format: functional, Canis lupus familiaris; outline: as §1
Canis familiaris [20] = assay: Inhibition of plasma total triglycerides in the normolipidemic dogs after day 4 of oral administration of 5 mg/kg/ day; format: functional, Canis lupus familiaris
Canis familiaris [21] = assay: Inhibition of plasma total cholesterol in the normolipidemic dogs after day 4 of oral administration of 2.5 mg/kg/ day; format: functional, Canis lupus familiaris; outline: as §1
Rattus norvegicus [22] = assay: Inhibition of plasma triglycerides in normolipidemic rats after 6 hr of 50 mg/kg oral dosing; format: functional; outline: as §2
Rattus norvegicus [23] = assay: Inhibition of total cholesterol in normolipidemic rats after 6 hr of 10 mg/kg oral dosing; format: functional; outline: as §2
Canis familiaris [24] = assay: Inhibition of plasma total triglycerides in the normolipidemic dogs after day 2 of oral administration of 1 mg/kg/ day.; format: functional, Canis lupus familiaris; outline: as §1
Canis familiaris [25] = assay: Inhibition of plasma total cholesterol in the normolipidemic dogs after day 3 of oral administration of 1 mg/kg/ day.; format: functional, Canis lupus familiaris; outline: as §1
Canis familiaris [26] = assay: Inhibition of plasma total cholesterol in the normolipidemic dogs after day 2 of oral administration of 5 mg/kg/ day.; format: functional, Canis lupus familiaris; outline: as §1
Canis familiaris [27] = assay: Inhibition of plasma total cholesterol in the normolipidemic dogs after day 0 of oral administration of 1 mg/kg/ day.; format: functional, Canis lupus familiaris; outline: as §1
Canis familiaris [28] = assay: Inhibition of plasma total triglycerides in the normolipidemic dogs after day 2 of oral administration of 10 mg/kg/ day.; format: functional, Canis lupus familiaris; outline: as §1
Canis familiaris [29] = assay: Inhibition of plasma total triglycerides in the normolipidemic dogs after day 3 of oral administration of 5 mg/kg/ day.; format: functional, Canis lupus familiaris
Rattus norvegicus [30] = assay: Inhibition of total cholesterol in normolipidemic rats after 2 hr of 10 mg/kg oral dosing; format: functional; outline: as §2
Canis familiaris [31] = assay: Inhibition of plasma total cholesterol in the normolipidemic dogs after day 2 of oral administration of 10 mg/kg/ day.; format: functional, Canis lupus familiaris; outline: as §1
Canis familiaris [32] = assay: Inhibition of plasma total triglycerides in the normolipidemic dogs after day 0 of oral administration of 10 mg/kg/ day.; format: functional, Canis lupus familiaris; outline: as §1
Canis familiaris [33] = assay: Inhibition of plasma total cholesterol in the normolipidemic dogs after day 3 of oral administration of 5 mg/kg/ day.; format: functional, Canis lupus familiaris; outline: as §1
Rattus norvegicus [34] = assay: Inhibition of total cholesterol in normolipidemic rats after 24 hr of 10 mg/kg oral dosing; format: functional; outline: as §2
Rattus norvegicus [35] = assay: Inhibition of plasma triglycerides in normolipidemic rats after 24 hr of 50 mg/kg oral dosing; format: functional; outline: as §2
Rattus norvegicus [36] = assay: Inhibition of total cholesterol in normolipidemic rats after 24 hr of 50 mg/kg oral dosing; format: functional; outline: as §2
Canis familiaris [37] = assay: Inhibition of plasma total cholesterol in the normolipidemic dogs after day 4 of oral administration of 10 mg/kg/ day.; format: functional, Canis lupus familiaris; outline: as §1
Rattus norvegicus [38] = assay: Inhibition of plasma triglycerides in normolipidemic rats after 6 hr of 10 mg/kg oral dosing; no significant change; format: functional, organism-based; design: dose 10 mg/kg; outline: as §2
Canis familiaris [39] = assay: Inhibition of plasma total cholesterol in the normolipidemic dogs after day 3 of oral administration of 10 mg/kg/ day.; format: functional, Canis lupus familiaris; outline: as §1
Canis familiaris [40] = assay: Inhibition of plasma total triglycerides in the normolipidemic dogs after day 4 of oral administration of 2.5 mg/kg/ day; format: functional, Canis lupus familiaris
Rattus norvegicus [41] = assay: Inhibition of plasma triglycerides in normolipidemic rats after 2 hr of 10 mg/kg oral dosing; format: functional; outline: as §2
Canis familiaris [42] = assay: Inhibition of plasma total triglycerides in the normolipidemic dogs after day 0 of oral administration of 2.5 mg/kg/ day.; format: functional, Canis lupus familiaris; outline: as §1
Canis familiaris [43] = assay: Inhibition of plasma total triglycerides in the normolipidemic dogs after day 3 of oral administration of 10 mg/kg/ day.; format: functional, Canis lupus familiaris
Canis familiaris [44] = assay: Inhibition of plasma total triglycerides in the normolipidemic dogs after day 3 of oral administration of 2.5 mg/kg/ day.; format: functional, Canis lupus familiaris
Canis familiaris [45] = assay: Inhibition of plasma total triglycerides in the normolipidemic dogs after day 0 of oral administration of 1 mg/kg/ day.; format: functional, Canis lupus familiaris; outline: as §1

**Q.** What does the source list for `COC(=O)N1CCN([C@H]2Cc3ccc(NC(=O)c4cccc(C)c4-c4ccc(C(F)(F)F)cc4)cc3C2)CC1`?
**A.** Lipid level (Canis familiaris [1]): <73 mg/dL; Reduction (Rattus norvegicus [2]): 80%; Lipid level (Canis familiaris [3]): 109 mg/dL; Lipid level (Canis familiaris [4]): 28 mg/dL; Lipid level (Canis familiaris [5]): 37 mg/dL; Lipid level (Canis familiaris [6]): 53 mg/dL; Lipid level (Canis familiaris [7]): 91 mg/dL; Reduction (Rattus norvegicus [8]): 29%; Lipid level (Canis familiaris [9]): 67 mg/dL; IC50 [10]: 40 nM; Lipid level (Canis familiaris [11]): 19 mg/dL; Reduction (Rattus norvegicus [12]): 50%; Lipid level (Canis familiaris [13]): 38 mg/dL; Lipid level (Canis familiaris [14]): 20 mg/dL; Lipid level (Canis familiaris [15]): 127 mg/dL; Lipid level (Canis familiaris [16]): 26 mg/dL; Lipid level (Canis familiaris [17]): 28 mg/dL; Reduction (Rattus norvegicus [18]): 35%; Lipid level (Canis familiaris [19]): 143 mg/dL; Lipid level (Canis familiaris [20]): 14 mg/dL; Lipid level (Canis familiaris [21]): <42 mg/dL; Reduction (Rattus norvegicus [22]): 56%; Reduction (Rattus norvegicus [23]): 29%; Lipid level (Canis familiaris [24]): 28 mg/dL; Lipid level (Canis familiaris [25]): 83 mg/dL; Lipid level (Canis familiaris [26]): 79 mg/dL; Lipid level (Canis familiaris [27]): 120 mg/dL; Lipid level (Canis familiaris [28]): 24 mg/dL; Lipid level (Canis familiaris [29]): 17 mg/dL; Reduction (Rattus norvegicus [30]): 40%; Lipid level (Canis familiaris [31]): 79 mg/dL; Lipid level (Canis familiaris [32]): 62 mg/dL; Lipid level (Canis familiaris [33]): <53 mg/dL; Reduction (Rattus norvegicus [34]): 15%; Reduction (Rattus norvegicus [35]): 44%; Reduction (Rattus norvegicus [36]): 18%; Lipid level (Canis familiaris [37]): <31 mg/dL; NS (Rattus norvegicus [38]): no significant change; Lipid level (Canis familiaris [39]): 50 mg/dL; Lipid level (Canis familiaris [40]): 25 mg/dL; Reduction (Rattus norvegicus [41]): 70%; Lipid level (Canis familiaris [42]): 58 mg/dL; Lipid level (Canis familiaris [43]): 18 mg/dL; Lipid level (Canis familiaris [44]): 20 mg/dL; Lipid level (Canis familiaris [45]): 38 mg/dL

Source: ChEMBL document CHEMBL1134325, “Diaminoindanes as microsomal triglyceride transfer protein inhibitors” (J Med Chem, 2001)
